MrgX1 PAM = allosterically activates human MrgX1 receptor signaling; MrgX1-HEK293, Fluo-4 calcium flux, FDSS; active compounds read high; Q96LB2; actives 0.63% (n = 310,000); B-score at 10 µM; AID 588675;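 active means plate-corrected calcium response at least 3 library SD above typical, normal starting fluorescence, not activating the receptor alone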;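 further: compound read alongside a low EC10 to EC30 dose of BAM8-22 agonist; peak minus trough fluorescence over baseline measured at the second addition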
Target sequence (Q96LB2 whole entry, looked up): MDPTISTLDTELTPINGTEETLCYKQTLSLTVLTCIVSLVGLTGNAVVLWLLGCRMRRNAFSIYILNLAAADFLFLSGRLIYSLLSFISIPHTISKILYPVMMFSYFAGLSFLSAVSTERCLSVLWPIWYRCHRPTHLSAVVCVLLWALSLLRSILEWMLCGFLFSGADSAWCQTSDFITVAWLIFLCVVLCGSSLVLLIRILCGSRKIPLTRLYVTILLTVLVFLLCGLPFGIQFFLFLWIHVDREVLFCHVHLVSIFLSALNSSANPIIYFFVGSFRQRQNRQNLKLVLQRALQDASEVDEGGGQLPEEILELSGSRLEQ
RGS4 block = inhibitors of human RGS4; P49798; HEK293 M3R/RGS4 inducible, Fluo-4 calcium flux; active compounds read high; triggered by carbachol at its EC20; B-score at 10 µM; actives 0.45% (n = 310,000); AID 463165;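 active means B-score, a plate-corrected calcium signal, over three deviations above library mean, with baseline fluorescence within five deviations of library mean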;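 further: RGS4 expression induced by doxycycline in cells with stable M3 receptor; B-score is computed from the integrated fluorescence ratio over baseline after carbachol; higher B-score means a larger calcium signal and so more RGS4 inhibition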
Target sequence (P49798 whole entry, looked up): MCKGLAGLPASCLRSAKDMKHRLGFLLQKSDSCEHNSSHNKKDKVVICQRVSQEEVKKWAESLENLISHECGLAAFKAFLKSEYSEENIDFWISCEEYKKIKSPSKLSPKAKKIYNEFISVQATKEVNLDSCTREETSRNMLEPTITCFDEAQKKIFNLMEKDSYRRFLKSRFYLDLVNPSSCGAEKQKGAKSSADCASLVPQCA
Hep lipid drop = hepatic lipid droplet formation modulation; AML12 mouse hepatocytes, oleate lipid droplets, BODIPY imaging; inhibition, % at 6.5 µM; actives 0.4% (n = 240,000);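 active means lipid droplet intensity inhibited by at least 50%, with more than 500 cells counted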
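material = mouse AML12 hepatocyte cell line, fixed after treatment | also added = 100 µM oleic acid challenge | doses = compound at 6.5 µM only | schedule = overnight exposure | technique = Image-based BODIPY and DAPI two-channel analysis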
MrgX1 ag = human MrgX1 receptor agonism, primary screen. MrgX1-HEK293 cells, Fluo-4 calcium fluorescence, agonist mode; active compounds read high. B-score at 10 µM. actives 0.44% (n = 310,000);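 active means calcium response B-score plate-corrected fluorescence ratio at least 3 library SD, with starting fluorescence B-score inside 5 SD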
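Test system: Stable human MrgX1 HEK293 cell line | Schedule: Overnight plating before 1 h dye loading | Read-out basis: Baseline-normalised fluorescence change ratio, B-scored | Detection: Kinetic calcium dye fluorescence, Fluo-4 NW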
MrgX1 antagonist = human MrgX1 receptor antagonism, primary screen; Q96LB2; MRGX1-HEK293 calcium flux, Fluo-4, BAM8-22 antagonism; active compounds read low; B-score at 10 µM; actives 1.3% (n = 310,000);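 active means calcium-response B-score plate-corrected more than 3 library SD below zero, starting fluorescence within 5 deviations, no agonist response on first addition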;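 further: peak minus trough fluorescence over baseline after final BAM8-22 challenge near maximal dose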
RGS4 act = potentiators or activators of RGS4. HEK293 M3R/inducible RGS4, carbachol calcium flux Fluo4; active compounds read low. B-score at 10 µM. actives 0.92% (n = 310,000). AID 463111;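 active means B-score of the integrated calcium signal more than 4 SD below the library mean, with starting fluorescence not abnormally high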;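 further: negative B-score means reduced calcium response which marks RGS4 activation or potentiation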
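Reagent: ECmax carbachol challenge; Test system: M3R-expressing HEK293 line, RGS4 induced by doxycycline; Schedule: overnight RGS4 induction, 30 min dye load 37 °C, 20 min compound RT; Detection: calcium dye Fluo4 fluorescence; Read-out: Agonist-evoked peak-minus-minimum fluorescence over baseline, integrated ratio, B score.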
MrgX1 ag reconf = reconfirmed activator of human MrgX1 receptor signaling; shares compounds with MrgX1 ag; AID 602412; actives 78% (n = 600); activation, % at 10 µM; MrgX1-HEK293, Fluo-4 calcium fluorescence, FDSS;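 active means calcium signal rise, corrected for plate position, at least 3 library SD high, with starting brightness within 5 such deviations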
HEK293 Ca flux = MrgX1 antagonist counter-screen hit in parental HEK293 cells; shares compounds with MrgX1 antagonist; Fluo-4 calcium fluorescence, FDSS; fluorescence ratio F(max-min)/F0 at 10 µM; actives 2% (n = 4,000); AID 624111;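 active means duplicate-averaged calcium fluorescence ratio at least three times the standard deviation of buffer wells, a nonspecific response in parental cells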
HEK293 Ca counter = counter-screen for MrgX1 allosteric activators: effect in parental HEK293 cells | actives 0.4% (n = 4,000) | fluorescence ratio F(max-min)/F0 at 10 µM | shares compounds with MrgX1 antagonist | parental HEK293 calcium flux, Fluo-4 fluorescence ratio; active compounds read high;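 active means calcium fluorescence ratio, averaged over duplicates, at least 3 SD of the buffer-well ratio, meaning a nonspecific response in receptor-free cells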;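 further: untransfected parental HEK293 lacking MrgX1 used as counterscreen for MrgX1 allosteric activators; fluorescence change taken during the second addition on a kinetic imager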
HEK293 Ca cntr2 = counter-screen for MrgX1 activators: effect in parental HEK293 cells | actives 8.7% (n = 4,000) | Fluo-4 calcium fluorescence (FDSS); active compounds read high | fluorescence ratio F(max-min)/F0 at 10 µM | AID 624115 | shares compounds with MrgX1 antagonist;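 active means calcium fluorescence ratio at least three times the spread of buffer wells, meaning a non-specific response in parental cells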
Numbers stand for hits; – = inactive; · = no result shown. This is a sample that favours compounds with a hit; in the whole collection about 3.8% have one here.

SMILES	MrgX1 PAM	RGS4 block	Hep lipid drop	MrgX1 ag	MrgX1 antagonist	RGS4 act	MrgX1 ag reconf	HEK293 Ca flux	HEK293 Ca counter	HEK293 Ca cntr2
CCCSc1ccc(C(=O)Nc2ccc(F)cc2F)cn1	–	–	–	–	–	–	·	·	·	·
COc1ccc(NC2CCCN(C(=O)c3cccc(C)n3)C2)cc1OC (stereo not drawn)	–	–	–	–	–	–	·	·	·	·
COc1ccc(NC(=O)c2ccccc2NS(C)(=O)=O)cc1OC	–	–	–	–	–	–	·	·	·	·
Fc1ccc(-c2cnn3c(-c4ccncc4)ccnc23)cc1	–	–	–	–	–	–	·	·	·	·
COc1ccc(OC)c(NC(=O)Nc2c(O)ccc3ccccc23)c1	–	–	·	28.9	–	–	–	–	–	–
CC(=O)Nc1cccc(-c2nc3ccccc3[nH]2)c1	–	–	–	–	–	–	·	·	·	·
CCC(=O)Nc1ccc(NC(=O)CSc2nnnn2Cc2ccccc2)cc1C	·	–	–	·	·	–	·	·	·	·
Cc1ccc(Nc2nnc(-c3ccncc3)s2)c(Br)c1	–	–	–	49.4	–	–	–	–	–	–
Cc1ccc(NC(=O)C2C3C=CC4(CN(Cc5cccnc5)C(=O)C24)O3)cc1F (stereo not drawn)	–	–	–	–	–	–	·	·	·	·
CCCCC(=O)NC(=S)Nc1cccc(C(=O)O)c1	–	–	–	31.9	–	–	–	–	–	–
O=c1[nH][nH]c(-c2ccccc2)c1C=Nc1ccc(OC(F)(F)F)cc1	–	–	–	33.3	–	–	183.9%	–	–	–
CCOC(=O)c1c(CSC(=N)N)n(C)c2cc(Br)c(OC(C)=O)cc12	–	–	–	46.5	–	–	188.1%	–	–	–
NC(=Nc1ccc(Br)cc1)c1ccccc1	–	–	–	78	–	–	288.9%	–	–	47.8
C[N+](C)(C)CCOC(N)=O	–	·	·	118	–	·	546.8%	–	–	112
CC1(C(=O)NC(=S)NNC(=O)c2ccncc2)CCCCC1	–	–	–	86.7	–	–	488.6%	–	–	101
N=C(N)SCc1nc2ccccc2c(=O)n1-c1ccccc1Cl	–	–	·	27.2	–	–	202.6%	–	–	–
Cc1ccccc1-n1c(CSC(=N)N)nc2ccccc2c1=O	–	–	–	42.9	–	–	220.8%	–	–	–
Cc1ccc(Cl)cc1NC(=S)N1CCCCCC1	–	–	–	–	–	–	·	·	·	·
O=C1/C(=C/c2ccccc2)Nc2ccccc21	–	–	·	128	–	–	–	0.409	–	224
N/C(=N\N=C/c1ccc(F)cc1)N/N=C\c1ccc(F)cc1	–	–	–	65.8	–	–	499.5%	–	–	75.5
O=C(Nc1ccc(S(=O)(=O)Nc2cnc3ccccc3n2)cc1)c1cc(F)c(F)cc1Cl	–	–	–	–	–	–	·	·	·	·
CC(Oc1ccc(Cl)cc1Cl)C(=O)Nc1ccc(S(=O)(=O)Nc2cnc3ccccc3n2)cc1 (stereo not drawn)	–	–	–	–	–	–	·	·	·	·
N=C(N)CCCOc1ccccc1-c1ccccc1	–	–	–	27.9	–	–	80.8%	–	–	–
Fc1ccc2[nH]c3c(NCc4ccccc4)ncnc3c2c1	–	–	–	38.3	–	–	251.2%	–	–	53.8
COc1ccc(/C(C)=N/Nc2ccc(C(=O)O)cc2)c(OC)c1	–	–	–	–	–	–	·	·	·	·
SMILES	MrgX1 PAM	RGS4 block	Hep lipid drop	MrgX1 ag	MrgX1 antagonist	RGS4 act	MrgX1 ag reconf	HEK293 Ca flux	HEK293 Ca counter	HEK293 Ca cntr2
Cc1ccn2c(CNCCCn3cccn3)c(C(=O)N3CCCCCC3)nc2c1	–	–	–	–	–	–	·	·	·	·
CC(C1CCN(Cc2cn(C)nc2-c2cccc(Cl)c2)CC1)N1CCOCC1 (stereo not drawn)	–	–	–	–	–	–	·	·	·	·
COc1ccc(C2N3CC4(C)CN2CC(C)(C3)C4O)cc1OC (stereo not drawn)	–	–	–	–	–	–	·	·	·	·
O=C(NCc1ccccn1)c1cccc(NS(=O)(=O)c2cccc(F)c2)c1	–	–	–	–	–	–	·	·	·	·
CC(C)Cc1csc(NC(=O)c2ccc(Br)cc2)c1C(=O)O	–	–	–	44.9	–	–	–	–	–	–
COc1cc(C(=O)Nc2ccc(N3CCCS3(=O)=O)cc2)c([N+](=O)[O-])cc1OC	–	–	·	–	–	–	·	·	·	·
O=C(NNC(=S)NC(=O)C12CC3CC(CC(C3)C1)C2)c1ccncc1	–	–	–	117	–	–	600.4%	–	–	121
COC(=O)Cc1nc(NC(=O)c2cccs2)sc1C	–	–	·	28.1	–	–	149.5%	–	–	–
CCOC(=O)C1CCCN(C(=O)c2ccc(S(=O)(=O)N3CCCC3)cc2)C1 (stereo not drawn)	–	–	·	–	–	–	·	·	·	·
Oc1ccc(Cl)cc1/C=C/c1ccc2cccc(O)c2n1	·	–	–	·	·	–	·	·	·	·
Cc1ccc(-c2ccc(CCC(=O)O)n2-c2cccc(O)c2)cc1	–	–	–	27.6	–	–	135.4%	–	–	–
N=C1/C(=C\c2ccc(SCc3ccccc3)o2)C(=O)N=C2SC(CC(=O)N3CCOCC3)=NN12	–	–	–	–	–	–	·	·	·	·
CN1CCc2c(sc3c2C(=O)NC(c2ccc(-c4ccc(Cl)cc4)o2)N3)C1 (stereo not drawn)	–	–	–	31.2	–	–	–	–	–	–
O=C(C1CCN(S(=O)(=O)c2cccs2)CC1)N1CCc2ccccc2C1	–	–	–	–	–	–	·	·	·	·
COC(=O)c1cccc(-c2ccc(C(c3c(C)[nH][nH]c3=O)c3c(C)[nH][nH]c3=O)o2)c1	–	–	–	43.2	–	–	191.9%	–	–	45.6
COc1cc(/C=C2\SC(=Nc3ccccc3)NC2=O)cc(Cl)c1O	–	–	–	83.6	–	–	–	0.388	–	139
COc1ccc(/C=C(/NC(=O)c2ccco2)C(=O)N2CCCC2=O)cc1	–	–	–	–	–	–	·	·	·	·
c1csc(C2C3=C(Nc4ncnn42)c2ccccc2OC3)c1 (stereo not drawn)	–	–	·	31.3	–	–	121.6%	–	–	–
O=c1[nH]c(=O)n(Cc2ccccc2)c2c1C(C(F)(F)F)(C(F)(F)F)N=C(c1ccco1)N2	–	–	·	41.4	–	–	223.1%	–	–	58.1
N#CC1=C(N)Oc2cc(N)ccc2C1c1ccccc1Cl (stereo not drawn)	–	–	–	28.8	–	–	–	–	–	–
